Calls of active or inactive are those of the source. The calls are words filed in the database; no cut-off is given here. Where only a bound is given, the exact number is not on record here.

This is an account of results in ChEMBL document CHEMBL4052815, “Amphiphilic Modulation of Glycosylated Antitumor Ether Lipids Results in a Potent Triamino Scaffold against Epithelial Cancer Cell Lines and BT474 Cancer Stem Cells” (J Med Chem, 2017).

In series [1] the test system is JIMT-1. As to the kind of experiment: Cytotoxicity against human JIMT1 cells assessed as decrease in cell viability after 48 hrs by MTS assay. As to conditions: JIMT-1, 48 h. It counts as functional. The gist of the method:
(§1)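 Cells grown at 37 °C, 5% CO2, with 10% FBS and penicillin/streptomycin: MDA-MB-231, JIMT1 and DU145 in DMEM, PC3 in F12K, BT474 in Hybricare, MiaPaCa2 in DMEM plus 2.5% horse serum. Cells (7500–9000/well) were plated for 24 h, then exposed to 0–20 µM for 48 h. MTS was added for 1–4 h and OD490 read, blank-subtracted, relative to vehicle. CC50 was read from plots; mean ± SD, six independent determinations.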
On the technique in general: Tetrazolium assays rely on reduction of a dye to a coloured formazan, in cell work by metabolically active cells.

The subject of series [2] is MDA-MB-231. As to the kind of experiment: Cytotoxicity against human MDA-MB-231 cells assessed as decrease in cell viability after 48 hrs by MTS assay. Conditions: MDA-MB-231, 48 h. The format is functional. The method, boiled down: as §1
For series [3], the system named is BT-474. As to the kind of experiment: Cytotoxicity against human BT474 cells assessed as decrease in cell viability after 48 hrs by MTS assay. Conditions: BT-474, 48 h. It counts as functional. The method, boiled down: as §1
Series [4] deals with MIA PaCa-2. As to the kind of experiment: Cytotoxicity against human MIAPaCa2 cells assessed as decrease in cell viability after 48 hrs by MTS assay. It counts as functional. As to conditions: MIA PaCa-2, 48 h. The gist of the method:
as §1

Series [5] deals with DU-145. As to the kind of experiment: Cytotoxicity against human DU145 cells assessed as decrease in cell viability after 48 hrs by MTS assay. It counts as functional. As to conditions: DU-145, 48 h. The gist of the method:
as §1

Series [6] concerns PC-3. As to the kind of experiment: Cytotoxicity against human PC3 cells assessed as decrease in cell viability after 48 hrs by MTS assay. It counts as functional. As to conditions: PC-3, 48 h. The method, boiled down:
as §1

The subject of series [7] is BT-474. As to the kind of experiment: Induction of disintegration of human BT474 cancer stem cell spheroids at 7.5 uM after 3 days by microscopic method. It counts as functional, cell-based. The method, boiled down: (§2)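 BT474 stem-cell spheroids (ALDH1-sorted, formed over 6 days in Mammocult on ultra-low adhesion plates) exposed to 0, 7.5 or 20 µM for 3 days. Integrity was judged by light microscopy at ×10 against untreated spheroid wells.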

Series [8] deals with BT-474. As to the kind of experiment: Induction of disintegration of human BT474 cancer stem cell spheroids at 20 uM after 3 days by microscopic method. It counts as functional, cell-based. The gist of the method: as §2
For series [9], the system named is BT-474. As to the kind of experiment: Cytotoxicity against human BT474 cancer stem cell spheroids assessed as cell viability at 20 uM after 3 days by MTS assay relative to control. As to conditions: BT-474, 72 h.
Series [10] in a line: Chemical stability of compound in aqueous DMSO solution at pH 2 to 3 at 30 uM after 1 week. It counts as physicochemical. Conditions: buffer, pH 2, 168 h. The gist of the method: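 Tested as the TFA salt at 30 µM in aqueous DMSO, pH 2-3, and held for at least one week.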
The test system of series [11] is DU-145. As to the kind of experiment: Cytotoxicity against human DU145 cells assessed as decrease in cell viability at 2 to 8 uM in presence of pan-caspase inhibitor Q-VD-OPh after 48 hrs by MTS assay. The format is functional, cell-based. The gist of the method: (§3)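 DU145 or JIMT1 cells seeded for 24 h, then given 40 µM pan-caspase inhibitor along with varying compound concentrations. Incubation continued 48 h, then MTS (20% v/v) for 1–4 h, OD490 read. Values are blank-subtracted and relative to vehicle controls; mean ± SD.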

For series [12], the system named is JIMT-1. As to the kind of experiment: Cytotoxicity against human JIMT1 cells assessed as decrease in cell viability at 2 to 8 uM in presence of pan-caspase inhibitor Q-VD-OPh after 48 hrs by MTS assay. It counts as functional, cell-based. The gist of the method: as §3
The test system of series [13] is BT-474. As to the kind of experiment: Cytotoxicity against human BT474 cancer stem cell spheroids assessed as decrease in cell viability up to 20 uM after 3 days by MTS assay.
Series [14] has as its system BT-474. As to the kind of experiment: Cytotoxicity against human BT474 cancer stem cell spheroids assessed as decrease in cell viability at 2 to 10 uM after 3 days by MTS assay.

One may read the CC50 as the concentration at which the toxic effect on the cells reaches its halfway point. Consider `O=C(O)CCCc1ccc(N(CCCl)CCCl)cc1` [CHLORAMBUCIL], for which the CC50 in series [1], in series [2], in series [3], in series [4], in series [5] and in series [6] was over 150 µM in each case.

What is called viability is a read-out of living cells in per cent, often relative to untreated cells. On to `CCCCCCCCCCCCCCCCOC[C@H](CO[C@@H]1O[C@H](CNCCCN)[C@@H](O)[C@H](O)[C@H]1N)OC`, for which the CC50 was 13.5 µM in series [1]; 13.5 µM in [2]; over 20 µM in series [3]; 18.5 µM in [4]; 16.5 µM in series [5]; 12.5 µM in [6]. Further, the outcome in series [7] was Active. In addition, in [8], the outcome was inactive. The viability at 20 µM in series [9] was 0%.

With `CCCCCCCCCCCCCCCCOC[C@H](CO[C@@H]1O[C@H](CNCCCCCCCCCCCCNC(=O)CCCc2ccc(N(CCCl)CCCl)cc2)[C@@H](O)[C@H](O)[C@H]1N)OC.O=C(O)C(F)(F)F.O=C(O)C(F)(F)F`, the CC50 in [1] is 16 µM; in [2] it was 10.5 µM; in series [3] it was 13 µM; in series [4], over 20 µM; in series [5], over 20 µM; in [6] it was over 20 µM. Further, the Stability result in series [10] was “Stable”.

Take `COc1cccc2c1C(=O)c1c(O)c3c(c(O)c1C2=O)C[C@@](O)(C(=O)CO)C[C@@H]3O[C@H]1C[C@H](N)[C@H](O)[C@H](C)O1`: the result in series [7], in [11] and in [12] was inactive. Further, in series [13], the outcome was Active.

In the case of `CCCCCCCCCCCCCCCCOC[C@@H](COC1O[C@H](CN)[C@@H](O)[C@H](O)[C@H]1N)OC` (stereo not given in full), the outcome in series [14] was Active.

With `NCCCCCCCCCCCCO[C@@H]1O[C@H](CN)[C@@H](O)[C@H](O)[C@H]1N`, the CC50 in series [1], in series [2], in series [3], in series [4], in series [5] and in series [6] was over 20 µM in each case. Further, the outcome in series [7], in series [8] and in series [13] was inactive.

With `CC[C@@H](C(=O)[C@@H](C)[C@@H](O)[C@H](C)[C@@H]1O[C@@H]([C@@H](CC)C(=O)O)CC[C@@H]1C)[C@H]1O[C@]2(C=C[C@@H](O)[C@]3(CC[C@@](C)([C@H]4CC[C@](O)(CC)[C@H](C)O4)O3)O2)[C@H](C)C[C@@H]1C`, in [7], the result was inactive. The result in [8] was Active.

`CCCCCCCCCCCCCCN` [TETRADECYLAMINE]: the CC50 was determined as 27 µM in series [1], 18 µM in series [4], 16.5 µM in series [5] and 24 µM in [6]. The result in [7], in series [8] and in [13] was inactive.

Take `CCCCCCCCCCCCCCCCOC[C@H](CO[C@@H]1O[C@H](CO)[C@@H](O)[C@H](O)[C@H]1N)OC`: the CC50 in series [1] was 9 µM; in series [2], 7.1 µM; in [3], 8 µM; in [4], 9 µM; in series [5], 10 µM; in [6], 13.5 µM. The result in series [14] was Active.

For the compound `CCCCCCCCCCCCCCCCOC[C@H](CO[C@@H]1O[C@H](CN)[C@@H](O)[C@H](O)[C@H]1NCCCN)OC`, the CC50 was 12.5 µM in [1]; 17.5 µM in series [2]; over 20 µM in [3]; 14.5 µM in series [4]; 18.5 µM in series [5]; 14.5 µM in series [6]. Further, the outcome in series [7] was Active. Also, in series [8], the outcome was inactive. Also, the viability at 20 µM in series [9] amounted to 0%.

Consider `CCCCCCCCCCCCCCCCOC[C@H](CO[C@@H]1O[C@H](CN)[C@@H](O)[C@H](O)[C@H]1NCCCCCCCCCCCCN)OC`, for which the CC50 in [1] was determined as 8 µM; in series [2] it was 5.5 µM; in series [3], 13.5 µM; in series [4], 8.5 µM; in series [5] it was 7.5 µM; in series [6] it was 8.5 µM. For the same compound, the outcome in [7] and in series [8] was Active. For the same compound, the viability at 20 µM in series [9] was found to be 0%.
